pIC50: −log10 of the molar value. Active and inactive are the calls of the source. The rule behind the calls is not given here.
Experiments:
NCI-H460 = test: Cytotoxicity against human NCI-H460 cells assessed as cell growth at 10 uM after 48 hrs by sulforhodamine B assay; format: functional; conditions: NCI-H460, 48 h, read-out: Activity
SNB-19 = test: Growth inhibition of human SNB19 cells after 48 hrs by sulforhodamine B assay; format: functional, cell-based; conditions: SNB-19, 48 h; for CC50: read-out: LC50 (the source's name)
Method in brief: (§1)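 Cells grown in RPMI 1640 with 5% FBS and 2 mM L-glutamine, seeded at 5,000–40,000 cells/well according to doubling time. After 24 h, time-zero plates are TCA-fixed. Five concentrations (10-fold or ½log dilutions, DMSO stocks) are applied for 48 h at 37 °C, 5% CO₂. Cells are TCA-fixed, SRB-stained and read at 515 nm. IC₅₀ is taken from [(Ti−Tz)/(C−Tz)]×100 = 50.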

MDA-MB-231 [1] = test: Cytotoxicity against human MDA-MB-231 cells assessed as cell growth at 0.01 uM after 48 hrs by sulforhodamine B assay; format: functional; conditions: MDA-MB-231, 48 h, read-out: Activity
SF-268 = test: Cytotoxicity against human SF268 cells assessed as cell growth at 0.01 uM after 48 hrs by sulforhodamine B assay; format: functional; conditions: SF-268, 48 h, read-out: Activity
MDA-MB-231 [2] = test: Cytotoxicity against human MDA-MB-231 cells assessed as cell growth at 10 uM after 48 hrs by sulforhodamine B assay; format: functional; conditions: MDA-MB-231, 48 h, read-out: Activity
A549 = test: Cytotoxicity against human A549 cells assessed as cell growth at 1 uM after 48 hrs by sulforhodamine B assay; format: functional; conditions: A549, 48 h, read-out: Activity
Method in brief: (§2)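 Cells grown in RPMI 1640 with 5% FBS and 2 mM L-glutamine, seeded at 5,000–40,000 cells/well by doubling time. Time-zero plates TCA-fixed after 24 h. Five concentrations (10-fold or half-log dilutions from DMSO stock) added; 48 h at 37 °C, 5% CO2. Cold TCA fixation (final 10%, 60 min, 4 °C), 0.4% SRB stain, dye solubilized in 10 mM trizma base, A515.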

SN12C = test: Cytotoxicity against human SN12C cells assessed as cell growth at 0.01 uM after 48 hrs by sulforhodamine B assay; format: functional; conditions: read-out: Activity
SK-MEL-2 = test: Cytotoxicity against human SK-MEL-2 cells assessed as cell growth at 0.001 uM after 48 hrs by sulforhodamine B assay; format: functional; conditions: SK-MEL-2, 48 h, read-out: Activity
EKVX [3] = test: Growth inhibition of human EKVX cells after 48 hrs by sulforhodamine B assay; format: functional, cell-based; conditions: for CC50: read-out: LC50 (the source's name); method in brief: as §1
MDA-MB-231 [4] = test: Growth inhibition of human MDA-MB-231 cells after 48 hrs by sulforhodamine B assay; format: functional, cell-based; conditions: MDA-MB-231, 48 h; method in brief: as §1
MOLT-4 = test: Cytotoxicity against human MOLT4 cells assessed as cell growth at 10 uM after 48 hrs by sulforhodamine B assay; format: functional; conditions: MOLT-4, 48 h, read-out: Activity
MDA-MB-468 [5] = test: Cytotoxicity against human MDA-MB-468 cells assessed as cell growth at 100 nM after 48 hrs by sulforhodamine B assay; format: functional; conditions: MDA-MB-468, 48 h, read-out: Activity
CAKI-1 [6] = test: Cytotoxicity against human Caki1 cells assessed as cell growth at 100 nM after 48 hrs by sulforhodamine B assay; format: functional; conditions: CAKI-1, 48 h, read-out: Activity
MDA-MB-435 [7] = test: Cytotoxicity against human MDA-MB-435 cells assessed as cell growth at 1 uM after 48 hrs by sulforhodamine B assay; format: functional; conditions: MDA-MB-435, 48 h, read-out: Activity
CAKI-1 [8] = test: Cytotoxicity against human Caki1 cells assessed as cell growth at 0.01 uM after 48 hrs by sulforhodamine B assay; format: functional; conditions: CAKI-1, 48 h, read-out: Activity; method in brief: as §2
Malme-3M = test: Growth inhibition of human MALME-3M cells after 48 hrs by sulforhodamine B assay; format: functional, cell-based; method in brief: as §1
SK-OV-3 = test: Cytotoxicity against human SKOV3 cells assessed as cell growth at 0.01 uM after 48 hrs by sulforhodamine B assay; format: functional; conditions: SK-OV-3, 48 h, read-out: Activity
T47D = test: Cytotoxicity against human T47D cells assessed as cell growth at 10 uM after 48 hrs by sulforhodamine B assay; format: functional; conditions: read-out: Activity
UACC-257 = test: Growth inhibition of human UACC257 cells after 48 hrs by sulforhodamine B assay; format: functional, cell-based; conditions: UACC-257, 48 h; for CC50: read-out: LC50 (the source's name); method in brief: as §1
IGROV-1 = test: Cytotoxicity against human IGROV1 cells assessed as cell growth at 0.001 uM after 48 hrs by sulforhodamine B assay; format: functional; conditions: IGROV-1, 48 h, read-out: Activity
KM12 [9] = test: Cytotoxicity against human KM12 cells assessed as cell growth at 1 uM after 48 hrs by sulforhodamine B assay; format: functional; conditions: KM12, 48 h, read-out: Activity
K562 = test: Cytotoxicity against human K562 cells assessed as cell growth at 0.001 uM after 48 hrs by sulforhodamine B assay; format: functional; conditions: K562, 48 h, read-out: Activity
OVCAR-5 = test: Cytotoxicity against human OVCAR5 cells assessed as cell growth at 0.01 uM after 48 hrs by sulforhodamine B assay; format: functional; conditions: OVCAR-5, 48 h, read-out: Activity
HT-29 = test: Cytotoxicity against human HT-29 cells assessed as cell growth at 10 uM after 48 hrs by sulforhodamine B assay; format: functional; conditions: HT-29, 48 h, read-out: Activity
EKVX [10] = test: Cytotoxicity against human EKVX cells assessed as cell growth at 1 uM after 48 hrs by sulforhodamine B assay; format: functional; conditions: read-out: Activity
[11] = Cytotoxicity against human Hs 578T cells assessed as cell growth at 100 nM after 48 hrs by sulforhodamine B assay; format: functional; conditions: read-out: Activity
U-251 = test: Cytotoxicity against human U251 cells assessed as cell growth at 1 uM after 48 hrs by sulforhodamine B assay; format: functional; conditions: U-251, 48 h, read-out: Activity
786-0 = test: Cytotoxicity against human 786-0 cells assessed as cell growth at 0.01 uM after 48 hrs by sulforhodamine B assay; format: functional; conditions: 786-0, 48 h, read-out: Activity; method in brief: as §2
KM12 [12] = test: Cytotoxicity against human KM12 cells assessed as cell growth at 10 uM after 48 hrs by sulforhodamine B assay; format: functional; conditions: KM12, 48 h, read-out: Activity
HCT-116 = test: Cytotoxicity against human HCT116 cells assessed as cell growth at 0.001 uM after 48 hrs by sulforhodamine B assay; format: functional; conditions: HCT-116, 48 h, read-out: Activity
MDA-MB-435 [13] = test: Growth inhibition of human MDA-MB-435 cells after 48 hrs by sulforhodamine B assay; format: functional, cell-based; conditions: MDA-MB-435, 48 h; for CC50: read-out: LC50 (the source's name); method in brief: as §1
MDA-MB-468 [14] = test: Cytotoxicity against human MDA-MB-468 cells assessed as cell growth at 0.01 uM after 48 hrs by sulforhodamine B assay; format: functional; conditions: MDA-MB-468, 48 h, read-out: Activity

SMILES: CC(=O)c1ccccc1-c1ccc(-c2ccnc(NC(=O)Nc3cc(N4CCOCC4)cc(C(F)(F)F)c3)n2)cn1
- growth at 10 µM (NCI-H460): 88%
- GI50 (SNB-19): 9.04 µM
- pIC50 (SNB-19): 4.41
- TGI (SNB-19): > 100 µM
- CC50 (SNB-19): > 100 µM
- growth at 0.01 µM (MDA-MB-231 [1]): 99%
- growth at 0.01 µM (SF-268): 90%
- growth at 10 µM (MDA-MB-231 [2]): 56%
- growth at 1 µM (A549): 82%
- growth at 0.01 µM (SN12C): 88%
- growth at 0.001 µM (SK-MEL-2): 102%
- GI50 (EKVX [3]): > 100 µM
- pIC50 (EKVX [3]): < 4.00
- TGI (EKVX [3]): > 100 µM
- CC50 (EKVX [3]): > 100 µM
- pIC50 (MDA-MB-231 [4]): 5.51
- LC50 (MDA-MB-231 [4]): > 100 µM
- TGI (MDA-MB-231 [4]): > 100 µM
- growth at 10 µM (MOLT-4): 101%
- growth at 0.1 µM (MDA-MB-468 [5]): 103%
- growth at 0.1 µM (CAKI-1 [6]): 84%
- growth at 1 µM (MDA-MB-435 [7]): 71%
- growth at 0.01 µM (CAKI-1 [8]): 92%
- TGI (Malme-3M; Homo sapiens, Malme-3M, 48 h): > 100 µM
- CC50 (Malme-3M; Homo sapiens, Malme-3M, 48 h, read-out: LC50 (the source's name)): > 100 µM
- IC50 (Malme-3M; malme-3m): Not Active
- growth at 0.01 µM (SK-OV-3): 113%
- growth at 10 µM (T47D): 66%
- GI50 (UACC-257): 15.9 µM
- pIC50 (UACC-257): < 4.00
- TGI (UACC-257): > 100 µM
- CC50 (UACC-257): > 100 µM
- growth at 0.001 µM (IGROV-1): 98%
- growth at 1 µM (KM12 [9]): 86%
- growth at 0.001 µM (K562): 81%
- growth at 0.01 µM (OVCAR-5): 100%
- growth at 10 µM (HT-29): 91%
- growth at 1 µM (EKVX [10]): 63%
- growth at 0.1 µM [11]: 77%
- growth at 1 µM (U-251): 63%
- growth at 0.01 µM (786-0): 100%
- growth at 10 µM (KM12 [12]): 82%
- growth at 0.001 µM (HCT-116): 95%
- GI50 (MDA-MB-435 [13]): > 100 µM
- pIC50 (MDA-MB-435 [13]): < 4.00
- TGI (MDA-MB-435 [13]): > 100 µM
- CC50 (MDA-MB-435 [13]): > 100 µM
- growth at 0.01 µM (MDA-MB-468 [14]): 105%

SMILES: CC(=O)Nc1cccc(-c2ccc(-c3ccnc(NC(=O)Nc4cc(C(F)(F)F)cc(C(F)(F)F)c4)n3)cn2)c1.Cl
- growth at 10 µM (NCI-H460): -60%
- GI50 (SNB-19): 4.57 µM
- pIC50 (SNB-19): 5.34
- TGI (SNB-19): 17.8 µM
- CC50 (SNB-19): 47.4 µM
- growth at 0.01 µM (MDA-MB-231 [1]): 93%
- growth at 0.01 µM (SF-268): 95%
- growth at 10 µM (MDA-MB-231 [2]): -71%
- growth at 1 µM (A549): 10%
- growth at 0.01 µM (SN12C): 96%
- growth at 0.001 µM (SK-MEL-2): 95%
- GI50 (EKVX [3]): 1.44 µM
- pIC50 (EKVX [3]): 5.84
- TGI (EKVX [3]): 5.71 µM
- CC50 (EKVX [3]): > 100 µM
- GI50 (MDA-MB-231 [4]): 3.72 µM
- pIC50 (MDA-MB-231 [4]): 5.43
- LC50 (MDA-MB-231 [4]): 62 µM
- TGI (MDA-MB-231 [4]): 19.7 µM
- growth at 10 µM (MOLT-4): 11%
- growth at 0.1 µM (MDA-MB-468 [5]): 47%
- growth at 0.1 µM (CAKI-1 [6]): 64%
- growth at 1 µM (MDA-MB-435 [7]): -18%
- growth at 0.01 µM (CAKI-1 [8]): 104%
- LC50 (Malme-3M): inactive
- GI50 (Malme-3M; Homo sapiens, Malme-3M, 48 h): 2.01 µM
- TGI (Malme-3M; Homo sapiens, Malme-3M, 48 h): 4.48 µM
- pIC50 (Malme-3M; Homo sapiens, Malme-3M, 48 h, read-out: IC50): 5.70
- growth at 0.01 µM (SK-OV-3): 98%
- growth at 10 µM (T47D): -14%
- GI50 (UACC-257): 1.69 µM
- pIC50 (UACC-257): 5.77
- TGI (UACC-257): 4.32 µM
- CC50 (UACC-257): 13.2 µM
- growth at 0.001 µM (IGROV-1): 95%
- growth at 1 µM (KM12 [9]): -10%
- growth at 0.001 µM (K562): 93%
- growth at 0.01 µM (OVCAR-5): 82%
- growth at 10 µM (HT-29): -64%
- growth at 1 µM (EKVX [10]): -20%
- growth at 0.1 µM [11]: 97%
- growth at 1 µM (U-251): -32%
- growth at 0.01 µM (786-0): 98%
- growth at 10 µM (KM12 [12]): 100%
- growth at 0.001 µM (HCT-116): 92%
- GI50 (MDA-MB-435 [13]): 2.31 µM
- pIC50 (MDA-MB-435 [13]): 5.64
- TGI (MDA-MB-435 [13]): 6.8 µM
- CC50 (MDA-MB-435 [13]): > 100 µM
- growth at 0.01 µM (MDA-MB-468 [14]): 86%
